One data set addresses T1, Androgen receptor (Homo sapiens, UniProt P10275).
T1 sequence (P10275 whole entry): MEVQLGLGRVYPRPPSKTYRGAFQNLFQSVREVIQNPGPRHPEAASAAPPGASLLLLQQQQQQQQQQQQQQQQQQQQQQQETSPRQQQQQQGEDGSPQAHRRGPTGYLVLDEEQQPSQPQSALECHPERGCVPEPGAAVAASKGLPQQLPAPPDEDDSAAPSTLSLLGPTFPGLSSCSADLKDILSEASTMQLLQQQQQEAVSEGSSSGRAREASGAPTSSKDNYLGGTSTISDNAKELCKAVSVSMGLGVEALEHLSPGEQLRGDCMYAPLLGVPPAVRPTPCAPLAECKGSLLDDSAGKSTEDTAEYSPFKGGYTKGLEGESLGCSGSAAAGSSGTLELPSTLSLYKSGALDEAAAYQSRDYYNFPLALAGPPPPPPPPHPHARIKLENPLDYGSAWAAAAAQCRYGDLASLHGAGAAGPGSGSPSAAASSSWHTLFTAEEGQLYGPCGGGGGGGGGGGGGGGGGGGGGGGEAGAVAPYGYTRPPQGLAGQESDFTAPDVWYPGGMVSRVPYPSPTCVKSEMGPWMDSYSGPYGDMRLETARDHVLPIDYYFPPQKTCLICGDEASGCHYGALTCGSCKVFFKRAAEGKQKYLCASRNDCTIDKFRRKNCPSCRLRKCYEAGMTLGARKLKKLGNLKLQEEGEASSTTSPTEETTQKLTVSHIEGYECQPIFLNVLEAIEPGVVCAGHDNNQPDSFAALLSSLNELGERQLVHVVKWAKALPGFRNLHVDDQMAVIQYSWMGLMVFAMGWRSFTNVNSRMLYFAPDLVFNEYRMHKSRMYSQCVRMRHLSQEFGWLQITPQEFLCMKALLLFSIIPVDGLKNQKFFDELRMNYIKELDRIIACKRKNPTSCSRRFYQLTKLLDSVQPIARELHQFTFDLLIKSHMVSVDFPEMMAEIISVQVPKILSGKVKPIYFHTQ
Put plainly: Antagonist activity at human androgen receptor expressed in CHOK1 cells assessed as inhibition of D(-)-norgestrel-induced protein interaction with steroid receptor co-activator peptide after 24 hrs by beta-galactosidase reporter gene assay. The data set is classed as cell-based, CHO-K1.

Data set [1] concerns the target T2, Progesterone receptor (Homo sapiens) (UniProt P06401).
T2 sequence (whole entry): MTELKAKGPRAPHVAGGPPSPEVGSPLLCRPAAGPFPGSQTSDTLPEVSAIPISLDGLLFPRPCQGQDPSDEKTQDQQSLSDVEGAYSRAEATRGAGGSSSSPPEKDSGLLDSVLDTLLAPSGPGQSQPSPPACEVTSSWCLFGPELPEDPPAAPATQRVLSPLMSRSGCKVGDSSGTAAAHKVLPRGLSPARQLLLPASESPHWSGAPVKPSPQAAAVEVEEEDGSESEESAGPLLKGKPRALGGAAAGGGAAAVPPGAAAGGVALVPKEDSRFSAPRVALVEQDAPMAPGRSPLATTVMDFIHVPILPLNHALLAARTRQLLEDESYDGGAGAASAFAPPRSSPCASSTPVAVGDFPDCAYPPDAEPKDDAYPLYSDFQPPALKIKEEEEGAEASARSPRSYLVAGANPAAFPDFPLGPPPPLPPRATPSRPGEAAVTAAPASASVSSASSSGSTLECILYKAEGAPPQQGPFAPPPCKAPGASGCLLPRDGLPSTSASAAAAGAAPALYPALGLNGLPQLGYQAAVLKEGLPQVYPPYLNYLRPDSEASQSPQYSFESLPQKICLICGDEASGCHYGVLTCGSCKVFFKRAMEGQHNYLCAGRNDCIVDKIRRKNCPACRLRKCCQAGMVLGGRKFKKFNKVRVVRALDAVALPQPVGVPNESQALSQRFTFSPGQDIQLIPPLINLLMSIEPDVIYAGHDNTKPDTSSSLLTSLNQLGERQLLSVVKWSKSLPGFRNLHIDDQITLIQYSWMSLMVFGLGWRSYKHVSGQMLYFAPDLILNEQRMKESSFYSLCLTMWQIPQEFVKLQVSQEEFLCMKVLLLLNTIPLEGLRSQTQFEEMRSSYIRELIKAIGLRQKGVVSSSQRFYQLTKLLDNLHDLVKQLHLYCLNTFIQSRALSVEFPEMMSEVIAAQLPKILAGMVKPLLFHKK
Briefly: Agonist activity at human progesterone receptor beta by cell-based assay.

For a further data set, the target named is T3, Progesterone receptor (Homo sapiens, UniProt P06401).
T3 sequence (P06401 whole entry): T2 sequence (whole entry)
Briefly: Antagonist activity at human progesterone receptor beta expressed in human U2OS cells assessed as inhibition of D(-)-norgestrel-induced protein interaction with steroid receptor co-activator peptide after overnight incubation by beta-galactosidase reporter gene assay. It is filed as cell-based.

Data set [2] in a line: Plasma clearance in Wistar han rat at 2 mg/kg, po and 1 mg/kg, iv. The data set is classed as ADME, organism-based. Put shortly:
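Wistar Han rats. IV dose 1 mg/kg in DMSO/PEG200/water (10:60:30), n=2. Oral dose 2 mg/kg in imwitor/tween (1:1) by gavage, n=3. Values are averages. Derived: F%, plasma clearance, Vdss, terminal half-life and oral AUC normalized to dose.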

Data set [3] addresses T4, Estrogen receptor (Homo sapiens) (UniProt P03372).
T4 sequence (whole entry): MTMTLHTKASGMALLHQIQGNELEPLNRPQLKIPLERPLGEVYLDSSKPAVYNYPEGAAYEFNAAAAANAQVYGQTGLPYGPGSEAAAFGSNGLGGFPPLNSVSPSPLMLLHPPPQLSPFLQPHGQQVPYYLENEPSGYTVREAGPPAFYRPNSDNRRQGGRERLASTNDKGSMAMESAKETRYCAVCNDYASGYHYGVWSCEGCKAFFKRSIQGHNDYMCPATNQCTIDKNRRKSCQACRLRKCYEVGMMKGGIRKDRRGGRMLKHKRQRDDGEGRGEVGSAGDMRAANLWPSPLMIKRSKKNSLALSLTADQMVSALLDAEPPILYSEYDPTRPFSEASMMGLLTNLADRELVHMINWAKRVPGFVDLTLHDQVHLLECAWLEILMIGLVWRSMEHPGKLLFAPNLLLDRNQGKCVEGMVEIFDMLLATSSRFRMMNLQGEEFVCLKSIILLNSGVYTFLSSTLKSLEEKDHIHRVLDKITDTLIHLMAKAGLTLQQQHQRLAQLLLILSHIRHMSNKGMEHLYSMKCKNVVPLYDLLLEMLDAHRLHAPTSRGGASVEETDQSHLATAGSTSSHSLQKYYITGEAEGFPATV
Briefly: Agonist activity at human estrogen receptor alpha by cell-based assay.

In another data set the target is Estrogen receptor beta (Homo sapiens, UniProt Q92731). Briefly: Antagonist activity at human estrogen receptor beta assessed as inhibition of agonist-induced protein interaction with steroid receptor co-activator peptide by cell-based reporter gene assay.
Estrogen receptor beta, sequence (Q92731 whole entry): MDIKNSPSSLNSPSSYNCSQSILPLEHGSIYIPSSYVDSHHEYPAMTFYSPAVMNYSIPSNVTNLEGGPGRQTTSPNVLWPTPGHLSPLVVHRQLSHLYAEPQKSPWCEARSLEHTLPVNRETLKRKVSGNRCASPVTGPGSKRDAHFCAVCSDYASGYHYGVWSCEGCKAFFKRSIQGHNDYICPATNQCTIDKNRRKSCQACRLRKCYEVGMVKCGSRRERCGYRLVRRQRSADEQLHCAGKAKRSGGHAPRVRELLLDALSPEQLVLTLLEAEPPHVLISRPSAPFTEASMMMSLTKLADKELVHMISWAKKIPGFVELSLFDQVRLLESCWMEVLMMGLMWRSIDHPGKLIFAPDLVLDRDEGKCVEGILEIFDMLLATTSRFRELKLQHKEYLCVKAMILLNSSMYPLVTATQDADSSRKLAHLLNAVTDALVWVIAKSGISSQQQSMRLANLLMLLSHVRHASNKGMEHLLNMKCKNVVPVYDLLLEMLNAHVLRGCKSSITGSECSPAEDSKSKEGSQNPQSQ

Activity calls are given as the source filed them. No cut-off for these calls is given here.

One may read the IC50 as the concentration needed to halve the response being measured. As to `C[C@H](c1ccc(F)cc1)N1C(=O)O[C@](Cc2ccccc2)(c2nc3cc(NS(C)(=O)=O)ccc3[nH]2)C1=O`, the IC50 on Androgen receptor turned out to be 13 µM; on Progesterone receptor, 4.9 µM; on Estrogen receptor beta, 12 µM. Further, the outcome in data set [1] and in data set [3] was inactive. In addition, in data set [2], the clearance stood at 32 mL/min/kg.
Consider `C[C@H](c1ccc(F)cc1)N1C(=O)O[C@](Cc2ccccc2)(c2nc3cc(-c4cccnc4)ccc3[nH]2)C1=O`, for which the values for the IC50 at Androgen receptor, on Progesterone receptor and at Estrogen receptor beta were 3.7 µM, 2.9 µM and 2.7 µM, respectively. Besides, the result in data set [1] and in data set [3] was inactive. Further, the clearance in data set [2] came out at 80 mL/min/kg.
Regarding `C[C@H](c1ccc(F)cc1)N1C(=O)O[C@](Cc2ccccc2)(c2nc3cc(Cl)ccc3[nH]2)C1=O`, the IC50 on Androgen receptor was 3.1 µM; at Progesterone receptor it was 2.4 µM; on Estrogen receptor beta, 2.4 µM. Besides, the result in data set [1] and in data set [3] was inactive. In addition, the clearance in data set [2] turned out to be 47 mL/min/kg.
Consider `C[C@H](c1ccc(F)cc1)N1C(=O)O[C@](Cc2ccccc2)(c2nc3cc(-c4cc[nH]n4)ccc3[nH]2)C1=O`, for which the IC50 at Androgen receptor turned out to be 3.1 µM; at Progesterone receptor, 2.9 µM; at Estrogen receptor beta, 2.6 µM. In addition, the outcome in data set [1] and in data set [3] was inactive. In data set [2], this molecule returned a clearance of 19 mL/min/kg.
For the molecule `Cc1nocc1-c1ccc2[nH]c([C@@]3(Cc4ccccc4)OC(=O)N([C@H](C)c4ccc(F)cc4)C3=O)nc2c1`, the figures for the IC50 on Androgen receptor, at Progesterone receptor and at Estrogen receptor beta were 3.4 µM, 2.8 µM and 3 µM, respectively. Further, the outcome in data set [1] and in data set [3] was inactive. In data set [2], the clearance came out at 20 mL/min/kg.
As to `C[C@H](c1ccc(F)cc1)N1C(=O)O[C@](Cc2ccccc2)(c2nc3cc(C(F)(F)F)ccc3[nH]2)C1=O`, the IC50 at Androgen receptor is 3 µM; on Progesterone receptor, 3.2 µM; at Estrogen receptor beta, 2.7 µM. For the same molecule, the result in data set [1] and in data set [3] was inactive. This molecule had a clearance in data set [2] of 33 mL/min/kg.
On to `C[C@H](c1ccc(F)cc1)N1C(=O)O[C@](Cc2ccccc2)(c2nc3c(NS(C)(=O)=O)cccc3[nH]2)C1=O`, for which the IC50 on Androgen receptor amounted to 11 µM; on Progesterone receptor, 8.2 µM; on Estrogen receptor beta it was 7.3 µM. For the same molecule, the outcome in data set [1] and in data set [3] was inactive. Further, the clearance in data set [2] was determined as 55 mL/min/kg.
Take `C[C@H](c1ccc(F)cc1)N1C(=O)O[C@](Cc2ccccc2)(c2nc3cc(N4CCOCC4)ccc3[nH]2)C1=O`: the IC50 on Androgen receptor was determined as 7.7 µM; at Progesterone receptor it was 1.9 µM; on Estrogen receptor beta it was 5.3 µM. Besides, the result in data set [1] and in data set [3] was inactive. In addition, the clearance in data set [2] was determined as 67 mL/min/kg.

The values above are taken from ChEMBL document CHEMBL3576820, “Discovery of benzimidazole oxazolidinediones as novel and selective nonsteroidal mineralocorticoid receptor antagonists” (ACS Med Chem Lett, 2015).
